Test [1] concerns Mus musculus. The test is described as follows: Antinociceptive activity in icv dosed ICR mouse assessed as warm-water tail-withdrawal latency by tail flick assay. The class given is functional. Put shortly: (§1)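 Male ICR mice dosed i.c.v. in 5 µL (test compounds in 100% DMSO, morphine in water) under light ether anaesthesia. Tail withdrawal from 55 °C water, 10 s cutoff, tested 10–180 min post-injection. %MPE computed against pre-drug baseline. A50 with 95% confidence limits by linear regression at time of peak effect.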
(In general: Thermal pain tests record how soon the animal reacts.)

The subject of test [2] is Mus musculus. As to the kind of experiment: Antinociceptive activity in ICR mouse assessed as warm-water tail-withdrawal latency at 0.1 to 100 nmol, icv bid for 3 days relative to naive control. In kind it is functional.
Test [3] relates to Mus musculus. As to the kind of experiment: Antinociceptive activity in ICR mouse assessed as warm-water tail-withdrawal latency at 10 nmol, icv by tail flick assay. The class given is functional. The method in brief:
as §1

The test system of test [4] is CHO. As to the kind of experiment: Activity at human MOR/mouse DOR expressed in CHO cells assessed as increase in forskolin-stimulated cAMP accumulation at 1 uM after drug exposure for 20 hrs followed by washout in the presence of naloxone. In kind it is functional, cell-based. Put shortly:
(§2)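 MOR/DOR co-expressing CHO cells (mouse N-cMyc DOR + human MOR) exposed 20 h to drug, then washed three times with serum-free medium and preincubated 20 min at 37 °C with IBMX 500 µM. Then 10 min at 37 °C with forskolin 100 µM/IBMX 500 µM, with or without 10 µM naloxone. Read-out was cAMP by [3H]cAMP–protein kinase binding against a standard curve. Mean of n=3.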
A general note: Cyclic AMP is a second messenger, typically raised through Gs and lowered through Gi signalling.

The subject of test [5] is CHO. As to the kind of experiment: Activity at human MOR/mouse DOR expressed in CHO cells assessed as increase in forskolin-stimulated cAMP accumulation at 1 uM after drug exposure for 20 hrs followed by washout. The class given is functional, cell-based. Put shortly:
as §2

The test system of test [6] is Mus musculus. As to the kind of experiment: Antinociceptive activity in icv dosed ICR mouse assessed as warm-water tail-withdrawal latency administered bid for 3 days. In kind it is functional.
For test [7], the target named is T1, Kappa-type opioid receptor (Homo sapiens, UniProt P41145). The test is described as follows: Agonist activity at human kappa opioid receptor expressed in CHO cells assessed as [35S]GTPgammaS binding at 10 uM by scintillation counting analysis. In kind it is functional, cell-based. Put shortly: (§3)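 Human KOR or MOR in CHO cell membranes (50 µg protein), 3 h at 25 °C, pH 7.4 Tris buffer with 100 mM NaCl, 10 mM MgCl2, 1 mM EDTA, 1 mM DTT, 0.1% BSA, GDP 40 µM and [35S]GTP-γ-S 50 pM. Stimulation = (S−B)/B×100, with Emax relative to U69,593 (KOR) or DAMGO (MOR). Curves were ten points, ≥3 experiments pooled. Antagonist Ke was taken from the shift in standard agonist EC50.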
T1 sequence (P41145 whole entry): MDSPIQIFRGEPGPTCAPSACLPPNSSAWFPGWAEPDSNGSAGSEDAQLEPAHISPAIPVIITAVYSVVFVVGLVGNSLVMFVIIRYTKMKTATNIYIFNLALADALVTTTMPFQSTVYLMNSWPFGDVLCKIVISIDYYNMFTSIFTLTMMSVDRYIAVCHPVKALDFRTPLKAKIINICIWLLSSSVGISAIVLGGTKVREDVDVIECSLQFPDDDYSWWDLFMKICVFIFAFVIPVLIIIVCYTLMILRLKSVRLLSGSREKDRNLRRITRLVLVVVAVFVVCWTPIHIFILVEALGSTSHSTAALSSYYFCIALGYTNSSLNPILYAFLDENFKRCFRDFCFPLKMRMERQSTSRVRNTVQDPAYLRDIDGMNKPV

The subject of test [8] is Mus musculus. As to the kind of experiment: Antinociceptive activity in icv dosed ICR mouse assessed as warm-water tail-withdrawal latency by tail flick assay in presence of naloxone. In kind it is functional, organism-based.
Test [9] concerns Mus musculus. As to the kind of experiment: Antinociceptive activity in ICR mouse assessed as warm-water tail-withdrawal latency at 1 nmol, icv by tail flick assay. In kind it is functional. Put shortly: as §1
The test system of test [10] is CHO. As to the kind of experiment: Activity at human MOR/mouse DOR expressed in CHO cells assessed as increase in forskolin-stimulated cAMP accumulation at 30 nM after drug exposure for 20 hrs followed by washout. In kind it is functional, cell-based. The method in brief: as §2
A short description of test [11]: Activity at human MOR/mouse DOR expressed in CHO cells assessed as inhibition of DAMGO-mediated forskolin-stimulated cAMP accumulation at 30 nM after 20 hrs by scintillation counting analysis. In kind it is functional. The method in brief:
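CHO cells stably co-expressing human MOR and cMyc-tagged mouse DOR were pretreated 20 h with 30 nM drug or medium, then washed. They were preincubated 20 min with 500 µM IBMX, then given 15 min with IBMX, 100 µM forskolin and graded DAMGO at 37 °C. cAMP was measured by [3H]cAMP–protein kinase binding against a standard curve.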

The subject of test [12] is Delta-type opioid receptor. The test is described as follows: Antagonist activity at delta opioid receptor expressed in rat/mouse NG108-15 cells assessed as [35S]GTPgammaS binding by scintillation counting analysis. In kind it is functional, cell-based. Put shortly:
(§4)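 NG108-15 cell membranes (50 µg protein), 3 h at 25 °C, pH 7.4 Tris buffer with 100 mM NaCl, 10 mM MgCl2, 1 mM EDTA, 1 mM DTT, 0.1% BSA, GDP 40 µM and [35S]GTP-γ-S 50 pM. Nonspecific binding with 40 µM GTP-γ-S; filtration and scintillation counting. Stimulation = (S−B)/B×100, with Emax relative to DADLE. Curves were ten points, ≥3 experiments pooled. Ke was taken from the shift in standard agonist EC50.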

Test [13] has as its system CHO. As to the kind of experiment: Activity at human MOR/mouse DOR expressed in CHO cells assessed as increase in forskolin-stimulated cAMP accumulation at 30 nM after drug exposure for 20 hrs followed by washout in the presence of naloxone. In kind it is functional, cell-based. The method in brief: as §2
Test [14] concerns Delta-type opioid receptor. As to the kind of experiment: Agonist activity at delta opioid receptor expressed in rat/mouse NG108-15 cells assessed as [35S]GTPgammaS binding at 10 uM by scintillation counting analysis. The class given is functional, cell-based. Put shortly: as §4
In general terms: Binding of GTPγS marks nucleotide exchange on a G protein.

In test [15] the target is T2, Mu-type opioid receptor (Homo sapiens, UniProt P35372). As to the kind of experiment: Agonist activity at human mu opioid receptor expressed in CHO cells assessed as [35S]GTPgammaS binding by scintillation counting analysis relative to DAMGO. In kind it is functional, cell-based. Put shortly: as §3
T2 sequence (P35372 whole entry): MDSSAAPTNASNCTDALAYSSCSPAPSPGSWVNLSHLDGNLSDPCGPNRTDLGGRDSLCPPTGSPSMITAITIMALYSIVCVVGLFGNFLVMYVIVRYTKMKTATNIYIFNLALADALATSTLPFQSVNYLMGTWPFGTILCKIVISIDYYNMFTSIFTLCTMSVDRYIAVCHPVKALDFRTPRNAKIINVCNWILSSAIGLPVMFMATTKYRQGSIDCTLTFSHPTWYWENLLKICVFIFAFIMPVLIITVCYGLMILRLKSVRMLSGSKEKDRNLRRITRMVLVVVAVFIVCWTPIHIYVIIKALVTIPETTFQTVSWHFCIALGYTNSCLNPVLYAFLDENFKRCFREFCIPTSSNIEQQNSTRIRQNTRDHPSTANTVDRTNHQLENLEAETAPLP
For test [16], the target named is T3, Delta-type opioid receptor (Homo sapiens, UniProt P41143). As to the kind of experiment: Binding affinity to delta opioid receptor by radioligand binding assay. The method in brief:
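Membranes from CHO cells stably expressing human DOR; [³H]DADLE at ~2 nM, displaced by 10 drug concentrations. Incubated 2 h at 25 °C in 50 mM Tris-HCl pH 7.4 with protease inhibitors, ~30 µg protein; triplicates; filtration and scintillation counting. Nonspecific binding defined with 20 µM levallorphan. Three experiments pooled and fitted for IC50.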

Test [17] addresses T1, Kappa-type opioid receptor. The test is described as follows: Binding affinity to kappa opioid receptor by radioligand binding assay.
The target of test [18] is T2, Mu-type opioid receptor. As to the kind of experiment: Binding affinity to mu opioid receptor by radioligand binding assay.
A further test in a line: cells. The following applies: CHO, 20 h.
Test [19] deals with T2, Mu-type opioid receptor. As to the kind of experiment: Agonist activity at human mu opioid receptor expressed in CHO cells assessed as [35S]GTPgammaS binding by scintillation counting analysis. In kind it is functional, cell-based. Put shortly:
as §3

Test [20] can be described thus: Agonist activity at delta opioid receptor expressed in rat/mouse NG108-15 cells assessed as [35S]GTPgammaS binding by scintillation counting analysis relative to DADLE. The class given is functional, cell-based. Put shortly:
as §4

Test [21] is filed under the species Homo sapiens. The test is described as follows: Selectivity ratio of Ki for human kappa opioid receptor to Ki for human delta opioid receptor.
Test [22] is described as follows: Activity at human MOR/mouse DOR expressed in CHO cells assessed as inhibition of DAMGO-mediated forskolin-stimulated cAMP accumulation after 20 hrs by scintillation counting analysis relative to morphine. In kind it is functional. Put shortly:
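CHO cells stably co-expressing human MOR and N-cMyc-tagged mouse DOR, treated 20 h with drug (morphine 1 µM; test compounds 30 nM) or medium. Cells washed, 20 min in serum-free medium with 500 µM IBMX at 37 °C, then 15 min with IBMX plus 100 µM forskolin and graded DAMGO. Acid-extracted cAMP measured by [³H]cAMP protein-kinase binding competition. DAMGO EC₅₀ expressed as fold over control cells; n=3.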

In test [23] the target is T1, Kappa-type opioid receptor. As to the kind of experiment: Displacement of [3H]U69,593 from human kappa opioid receptor expressed in CHO cells by scintillation counting analysis. In kind it is cell-based.
Test [24] is filed under the species Homo sapiens. As to the kind of experiment: Selectivity ratio of Ki for human mu opioid receptor to Ki for human delta opioid receptor.
For test [25], the target named is T3, Delta-type opioid receptor. As to the kind of experiment: Displacement of [3H]DADLE from human delta opioid receptor expressed in CHO cells by scintillation counting analysis. In kind it is cell-based.
For test [26], the target named is T2, Mu-type opioid receptor. As to the kind of experiment: Displacement of [3H]DAMGO from human mu opioid receptor expressed in CHO cells by scintillation counting analysis. The class given is cell-based.

Active and inactive are the calls of the source.

Usually Emax stands for the maximal effect, on the per cent scale that the assay sets. In general, Ki refers to the dissociation constant of the complex between target and ligand, obtained from inhibition or displacement. Low readings indicate higher affinity, high ones lower affinity. One may read the EC50 as the concentration needed to bring the measured effect to its halfway point.

T3 sequence (P41143 whole entry): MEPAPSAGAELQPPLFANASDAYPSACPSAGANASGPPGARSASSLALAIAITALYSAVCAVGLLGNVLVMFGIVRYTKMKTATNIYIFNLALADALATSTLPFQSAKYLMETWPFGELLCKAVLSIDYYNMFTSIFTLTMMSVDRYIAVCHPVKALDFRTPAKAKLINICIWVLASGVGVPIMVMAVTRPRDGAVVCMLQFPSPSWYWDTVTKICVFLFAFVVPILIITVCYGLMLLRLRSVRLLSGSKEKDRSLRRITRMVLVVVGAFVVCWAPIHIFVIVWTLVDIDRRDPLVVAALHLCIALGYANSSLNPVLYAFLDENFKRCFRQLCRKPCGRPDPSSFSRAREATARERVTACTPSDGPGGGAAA

With `CN1CC[C@]23c4c5ccc(O)c4O[C@H]2[C@@H](O)C=C[C@H]3[C@H]1C5` [MORPHINE], the A50 with Mus musculus [1] stood at 0.43 nmol; in the test on Mus musculus [6], 19.04 nmol. The “fold change (FC)” value with Mus musculus [2] was 44. For the same compound, the “%max” value in the test on Mus musculus [3] worked out at 100%. In addition, the result with CHO [4] and in the test on CHO [5] was Active.
Regarding `Oc1ccc2c3c1O[C@H]1c4ncc(-c5ccc(Cl)cc5)cc4C[C@@]4(OCCCc5ccccc5)[C@@H](C2)N(CC2CC2)CC[C@]314`, the A50 was found to be 0.35 nmol with Mus musculus [1] and 2.78 nmol in the test on Mus musculus [6]. In the test with Mus musculus [1], the Activity entry is “Dose-dependent effect”. The outcome (in test [7]; with Mus musculus [8]; with CHO [10]; in the test on CHO [13]; in test [14]) was inactive. Also, the “%max” value with Mus musculus [9] is on record as 75%. Further, the Emax at 0.03 µM in test [11] was 40%. Further, the Ke in test [12] is 0.091 nM. Further, the Emax on Mu-type opioid receptor [15] came out at 72%.
On to `Oc1ccc2c3c1O[C@H]1c4ncc(-c5ccc(Cl)cc5)cc4C[C@@]4(O)[C@@H](C2)N(CC2CC2)CC[C@]314`, for which the Ki amounted to 2.2 nM in test [16], 20 nM in test [17] and 51 nM at Mu-type opioid receptor [18].
Turning to `CN1CC[C@]23c4c5ccc(O)c4O[C@H]2c2ncc(-c4ccc(Cl)cc4)cc2C[C@@]3(OCCCc2ccccc2)[C@H]1C5`, the figures for the EC50 in the test “cells” and on Mu-type opioid receptor [19] were 0.34 nM and 2.15 nM, respectively. In addition, the A50 in the test on Mus musculus [1] stood at 0.23 nmol. Also, the Activity result with Mus musculus [1] is “Dose-dependent effect”. For the same compound, the Emax in test [20] is 85%; on Mu-type opioid receptor [15] it was 125%. Moreover, the outcome (in [7]; with Mus musculus [8]) was inactive. In addition, the figures for the Ratio Ki in the test filed under Homo sapiens [21] and in the test filed under Homo sapiens [24] were 1.5 and 0.52, respectively. In [22], the “fold change (FC)” value is listed as 7. Besides, in the test with Mus musculus [9], the “%max” value was found to be 92%. Also, the result with CHO [10] and with CHO [13] was Active. Also, the Emax at 0.03 µM in [11] stood at 20%. Besides, the Ki in [23] came to 1.53 nM; in [25] it was 1.04 nM; at Mu-type opioid receptor [26], 0.54 nM.
As for `CN1CC[C@]23c4c5ccc(O)c4O[C@H]2c2ncc(-c4ccc(Cl)cc4)cc2C[C@@]3(O)[C@H]1C5`, the Ki was 3.9 nM in test [16], 468 nM in [17] and 230 nM at Mu-type opioid receptor [18].

The values are drawn from ChEMBL document CHEMBL2177065, “14-Alkoxy- and 14-acyloxypyridomorphinans: μ agonist/δ antagonist opioid analgesics with diminished tolerance and dependence side effects” (J Med Chem, 2012).
